Test results: ChEMBL document CHEMBL3751733, “Synergistic Antifungal Meroterpenes and Dioxolanone Derivatives from the Endophytic Fungus Guignardia sp” (J Nat Prod, 2015)
≈ marks a conversion by molar mass, not a printed value. Calls of active or inactive are those of the source. No cut-off for these calls is given here.

Legend:
Candida albicans [1] = assay: Antibiofilm activity against Candida albicans ATCC 24433 at 1000 ug/ml after 24 hrs by XTT-based colorimetric assay; type: functional, organism-based
Procedure, shortened: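 Biofilms grown from overnight YPD cells, PBS-washed and resuspended to 1.0 × 10^6 cfu/mL in RPMI-1640 plus MOPS, 37 °C for 24 h. After three PBS washes, treated a further 24 h at 37 °C. Then 0.5 mg/mL XTT for 2 h, read at 490 nm. MIC taken as the lowest concentration giving ≥80% reduction in XTT reduction.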

Candida albicans [2] = assay: Antibiofilm activity against Candida albicans ATCC 24433 at 1000 ug/ml after 24 hrs by scanning electron microscopic analysis; type: functional, organism-based
Procedure, shortened: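 Biofilms grown from 1.0 × 10^6 cfu/mL suspensions on poly-L-lysine-treated glass coverslips, 37 °C for 24 h. PBS-washed three times, then exposed to drug for another 24 h. Fixed overnight in 2.5% glutaraldehyde in 0.2 M PBS (pH 7.2), then 1% osmium for 2 h. Ethanol-dehydrated, critical-point dried, gold-coated, and imaged by SEM at high vacuum, 10 kV.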

Candida albicans [3] = assay: Antibiofilm activity against Candida albicans ATCC 24433 after 24 hrs by XTT-based colorimetric assay; type: functional; details: ATCC 24433, 24 h
Procedure, shortened: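 XTT assay: YPD overnight culture, PBS-washed, 1.0 × 10^6 cfu/mL in RPMI-1640/MOPS; biofilms formed at 37 °C for 24 h, washed, then treated 24 h at 37 °C; 0.5 mg/mL XTT for 2 h, read at 490 nm. MIC = lowest concentration giving ≥80% reduction in XTT signal.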

Candida albicans [4] = assay: Antifungal activity against Candida albicans ATCC 24433 assessed as growth inhibition after 24 hrs by broth microdilution assay; type: functional; details: ATCC 24433, 24 h
Procedure, shortened: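 Broth microdilution: 24-h colonies suspended in 0.85% saline, diluted in RPMI-1640 with MOPS to 1.0 × 10^4 cfu/mL final, mixed 1:1 with sample; 35 °C, 24 h; OD 595 nm. MIC = lowest concentration giving 80% growth reduction. Fluconazole positive control; SD from three independent experiments.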

Q: Which results are given for `OC(Cn1cncn1)(Cn1cncn1)c1ccc(F)cc1F` [FLUCONAZOLE]?
A: Activity (Candida albicans [1]): inactive; Activity (Candida albicans [2]): inactive; MIC80 (Candida albicans [3]): > 1000 µg/mL; MIC80 (Candida albicans [4]): 0.25 µg/mL (≈ 0.816 µM)
